From ChEMBL document CHEMBL4017508, “Design, Synthesis, and Biological Evaluation of Novel Type I1/2 p38α MAP Kinase Inhibitors with Excellent Selectivity, High Potency, and Prolonged Target Residence Time by Interfering with the R-Spine” (J Med Chem, 2017)

System: Liver
Assay: Drug metabolism in rat liver microsomes assessed as metabolite formation after 180 mins in presence of NADPH by LC-MS analysis
Type: ADME, microsome
Details: 3 h
How it was run: (§1)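 Incubation with rat liver microsomes for 180 min, run in triplicate; mean ± standard deviation reported. Parent decrease and percentage of formed metabolites were followed by LC-MS. Samples were dissolved in MeOH and separated on a C18 core-shell column at 20 °C. The gradient ran from 5 to 100% acetonitrile against water, both with 0.1% formic acid, at 500 μL/min. Detection used ESI+.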

Drug metabolism	SMILES
Metabolite_Notdetected	O=C(NCC(O)CO)c1ccc2c(c1)C(=O)c1ccc(Nc3ccc(F)c(NC(=O)C4CC4)c3)cc1CC2 (configuration not stated)

System: not listed separately
Assay: Metabolic stability in rat liver microsomes after 180 mins in presence of NADPH by LC-MS analysis
Type: ADME, microsome
Details: read-out: Stability
How it was run: as §1

remaining at 3 h	SMILES
48.7%	O=C(NCC(O)CO)c1ccc2c(c1)C(=O)c1ccc(Nc3cc(NC(=O)c4cccs4)c(F)cc3F)cc1OC2 (configuration not stated)
95.2%	O=C(NCC(O)CO)c1ccc2c(c1)C(=O)c1ccc(Nc3ccc(F)c(NC(=O)C4CC4)c3)cc1CC2 (configuration not stated)
65.6%	CNC(=O)c1ccc2c(c1)C(=O)c1ccc(Nc3ccc(F)c(NC(=O)c4ccccc4)c3)cc1CC2
61.6%	CNC(=O)c1ccc2c(c1)C(=O)c1ccc(Nc3cccc(C(=O)NC4CC4)c3F)cc1CC2
79.5%	CNC(=O)c1ccc2c(c1)C(=O)c1ccc(Nc3ccc(F)c(NC(=O)C4CC4)c3)cc1CC2
76.6%	O=C(NCC(O)CO)c1ccc2c(c1)C(=O)c1ccc(Nc3cc(NC(=O)c4cccs4)c(F)cc3F)cc1CC2 (configuration not stated)
40.6%	O=C(NCCN1CCOCC1)c1ccc2c(c1)C(=O)c1ccc(Nc3ccc(F)c(NC(=O)c4ccccc4)c3)cc1CC2 [FS-694]
66.7%	O=C(NCCN1CCOCC1)c1ccc2c(c1)C(=O)c1ccc(Nc3cc(NC(=O)c4cccs4)c(F)cc3F)cc1CC2
14.8%	O=C(NCCN1CCOCC1)c1ccc2c(c1)C(=O)c1ccc(Nc3ccc(F)c(NC(=O)c4ccccc4)c3)cc1OC2
57.1%	O=C(NCCN1CCOCC1)c1ccc2c(c1)C(=O)c1ccc(Nc3ccc(F)c(NC(=O)c4cccs4)c3)cc1CC2
66.9%	O=C(NCCO)c1ccc2c(c1)C(=O)c1ccc(Nc3cc(NC(=O)c4cccs4)c(F)cc3F)cc1CC2
